Inhibition data for 33 compounds are collected here from PubChem BioAssay AID1517 (The Scripps Research Institute Molecular Screening Center, 2009).

The other results are listed elsewhere or left out. Active and inactive are the calls of the source.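 How the source made its calls: active means percent inhibition of p97 ATPase above a set limit, the primary screen's mean plus 3 SD (cut at about 15% in these data); inactive means the rest.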

Chain of Transitional endoplasmic reticulum ATPase (Homo sapiens) (P55072 whole entry, looked up): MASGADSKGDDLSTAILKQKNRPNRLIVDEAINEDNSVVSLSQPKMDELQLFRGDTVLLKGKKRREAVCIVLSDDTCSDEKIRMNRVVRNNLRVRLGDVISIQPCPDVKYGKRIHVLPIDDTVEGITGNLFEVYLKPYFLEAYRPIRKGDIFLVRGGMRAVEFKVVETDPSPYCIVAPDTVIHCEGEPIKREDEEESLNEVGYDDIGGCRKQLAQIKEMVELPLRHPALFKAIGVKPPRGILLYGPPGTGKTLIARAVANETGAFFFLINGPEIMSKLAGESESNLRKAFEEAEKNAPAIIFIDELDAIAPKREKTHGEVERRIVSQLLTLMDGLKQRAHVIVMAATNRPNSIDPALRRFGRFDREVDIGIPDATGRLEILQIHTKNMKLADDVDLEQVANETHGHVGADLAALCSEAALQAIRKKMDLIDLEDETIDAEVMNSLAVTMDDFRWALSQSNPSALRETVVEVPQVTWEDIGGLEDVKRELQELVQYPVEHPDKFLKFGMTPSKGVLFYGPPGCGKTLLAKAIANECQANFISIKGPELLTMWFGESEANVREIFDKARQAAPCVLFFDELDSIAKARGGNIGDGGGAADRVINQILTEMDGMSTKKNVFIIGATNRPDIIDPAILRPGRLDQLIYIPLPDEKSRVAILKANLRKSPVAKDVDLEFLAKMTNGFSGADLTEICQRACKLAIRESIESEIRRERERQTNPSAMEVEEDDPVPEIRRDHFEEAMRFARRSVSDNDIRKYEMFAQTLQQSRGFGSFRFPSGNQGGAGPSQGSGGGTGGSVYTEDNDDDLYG

The test deals with Transitional endoplasmic reticulum ATPase (Homo sapiens) (UniProt P55072). Briefly: p97 ATPase inhibitors, retest, confirmation, biochemical (AID 1517).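 Further: 0% = DMSO wells and 100% = wells lacking p97 protein.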 The settings on record: recombinant p97 ATPase, Kinase-Glo ATP luminescence; at 8 µM; stronger effect = higher value. In short, it runs like this:
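Material: recombinant p97; timing: 30 min preincubation at 25 °C plus 3 h with ATP; signal: Kinase-Glo luminescence; read-out basis: percent inhibition of ATPase activity, normalized to DMSO and no-enzyme wells; benchmarks: DMSO wells without compound and wells lacking p97 enzyme; repeats: triplicate wells per compound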
The inhibition is the drop in the measured response relative to a control, in per cent. In the case of `O=C(/C=C/c1ccc(Cl)c([N+](=O)[O-])c1)c1ccc(O)cc1`, the inhibition was 10.9% (inactive).

Take `COc1ccccc1C1C(C#N)=C(N)Oc2c1c(-c1ccccc1)nn2-c1ccccc1` (stereo not drawn): the inhibition is 1.04% (inactive).

For the compound `C=CCn1c(N)c(C(=O)OCC(C)C)c2nc3ccccc3nc21`, the inhibition is 18.1% (active).

For `N#CC1=C(N)Oc2[nH]c(=S)[nH]c(=O)c2C12C(=O)Nc1ccccc12` (stereo not drawn), the inhibition was 25.8% (active).

As to `Oc1c(C=Nc2cccc3nsnc23)ccc2ccccc12`, the inhibition was 4.01% (inactive).

For the compound `CCN(CC)CCNC(=O)CCCCCn1c(=O)[nH]c2cc(C(=O)OC)ccc2c1=O`, the inhibition is 2.31% (inactive).

As to `Cc1ccc2c(c1)NCC(C(=O)NC1CCC(C)CC1)O2` (stereo not drawn), the inhibition is 4.67% (inactive).

Take `CC(C(=O)O)n1cnc2sc3c(c2c1=O)CCCC3` (stereo not drawn): the inhibition is 6.68% (inactive).

Turning to `Cc1cc(C)c2cc(CN(Cc3nnnn3Cc3ccc(F)cc3)C3CCCC3)c(=O)[nH]c2c1`, the inhibition was 4.43% (inactive).

As for `COc1ccc2c(c1)C(=C(C#N)C#N)C(=O)N2CCc1ccccc1`, the inhibition was 19.5% (active).

Take `C=CCn1c(=S)[nH]c2scc(-c3ccco3)c2c1=O`: the inhibition was 13.5% (inactive).

As for `O=C(NNC(=S)Nc1ccccc1)c1cccc(S(=O)(=O)N2CCOCC2)c1`, the inhibition was 3.56% (inactive).

`CC1CCCN(C(C(=O)Nc2ccc(C(C)C)cc2)c2ccc3c(c2)OCO3)C1` (stereo not drawn): the inhibition was -0.84% (inactive).

For the compound `CCN(c1ccccc1)S(=O)(=O)c1ccc(N)cc1`, the inhibition is 1.51% (inactive).

As for `O=C(OCC1O[C@@H](OC(=O)c2cc(O)c(O)c(O)c2)[C@@H](OC(=O)c2cc(O)c(O)c(O)c2)[C@@H](OC(=O)c2cc(O)c(O)c(O)c2)[C@@H]1OC(=O)c1cc(O)c(O)c(O)c1)c1cc(O)c(O)c(O)c1` (stereo partly drawn), the inhibition is 59.8% (active).

In the case of `Oc1c(Cl)cc(Cl)c(Cl)c1Cc1c(O)c(Cl)cc(Cl)c1Cl`, the inhibition was 73.9% (active).

For `COc1ccc(Cl)cc1C(=O)NNC(=O)c1nc2nc(C)cc(C)n2n1`, the inhibition is 20.8% (active).

On to `N=C1C(c2nc3ccccc3s2)=C(O)CN1NC(=O)c1ccc([N+](=O)[O-])cc1`, for which the inhibition was 37.1% (active).

Regarding `Cc1[nH][nH]c(=O)c1C(c1ccc(-c2ccc(Cl)cc2)o1)c1c(C)[nH][nH]c1=O`, the inhibition is 9.11% (inactive).

Take `CCOC(=O)N1CCC(c2cc(=O)n(-c3ccccc3)[nH]2)CC1`: the inhibition is 7.34% (inactive).

As for `Clc1ccc(C2=CSC3=Nc4cccc5cccc(c45)N23)cc1`, the inhibition is 2.9% (inactive).

With `Cc1no[n+]([O-])c1COc1ccccc1/C=C1\NC(=S)NC1=O`, the inhibition was 39.9% (active).

As for `[O-][n+]1onc2c1CCc1[nH]c(-c3ccccc3)nc1-2`, the inhibition was 39.8% (active).

For the compound `COc1ccc(-c2[nH]ncc2/C=N/NC(=O)c2cc(Br)ccc2O)c(OC)c1`, the inhibition was 25.7% (active).

Take `CCOc1c(Br)cc(/C=C2\C(=O)N(CCC#N)N=C2C)cc1OC`: the inhibition is 6.06% (inactive).

`COc1ccc(-c2cc(-c3ccc(N)cc3)nc(N)c2C#N)cc1OC`: the inhibition is 19.8% (active).

Take `N#Cc1c(N2CCCCC2)nc(N)c2c(N)nc(SCC(=O)O)cc12`: the inhibition was 46% (active).

`CC(=O)N1CCc2cc(Br)cc(S(=O)(=O)CCC(=O)Nc3c(C)n(C)n(-c4ccccc4)c3=O)c21`: the inhibition was 2.71% (inactive).

Regarding `Nc1ccc2nc3c(=O)[nH]c(=S)[nH]c3nc2c1`, the inhibition is 25.4% (active).

As for `O=C(c1[nH]ncc1-c1ccc(Cl)cc1)C1CO1` (stereo not drawn), the inhibition is 12.5% (inactive).

On to `NC(N)=N/N=C/c1ccc(OCc2ccc(Cl)cc2Cl)cc1`, for which the inhibition is 37.7% (active).

For the compound `CCC(C)NC(=O)CSC1=Nc2ccccc2C2=NC(CCC(=O)NCc3ccco3)C(=O)N12` (stereo not drawn), the inhibition was 4.93% (inactive).

For the compound `CCN1C(=O)/C(=C2/Sc3ccccc3N2CCCS(=O)(=O)O)SC1=S`, the inhibition was 4.27% (inactive).
